Calls of active or inactive are those of the source. No cut-off for these calls is given here.
Assays:
LOX IMVI = test: Growth inhibition of human LOXIMVI cells assessed as cell growth at 10 uM after 48 hrs by MTT assay; values are per cent of control
MCF7 = test: Growth inhibition of human MCF7 cells assessed as cell growth at 10 uM after 48 hrs by MTT assay; values are per cent of control; conditions: MCF7, 48 h
SR = test: Growth inhibition of human SR cells assessed as cell growth at 10 uM after 48 hrs by MTT assay; values are per cent of control
A549 = test: Growth of human A549/ATCC cells assessed as cell growth at 10 uM after 48 hrs by MTT assay; conditions: A549, 48 h
SNB-75 = test: Growth of human SNB75 cells assessed as cell growth at 10 uM after 48 hrs by MTT assay; conditions: SNB-75, 48 h
786-0 = test: Growth inhibition of human 786-0 cells assessed as cell growth at 10 uM after 48 hrs by MTT assay; values are per cent of control; conditions: 786-0, 48 h
[1] = molecular target: T1, NAD-dependent protein deacetylase sirtuin-2 (Homo sapiens) (UniProt Q8IXJ6); test: Inhibition of human SIRT2 assessed as enzyme activity using Fluor-de-Lys as substrate at 100 uM by fluorometry
T1 sequence (whole entry): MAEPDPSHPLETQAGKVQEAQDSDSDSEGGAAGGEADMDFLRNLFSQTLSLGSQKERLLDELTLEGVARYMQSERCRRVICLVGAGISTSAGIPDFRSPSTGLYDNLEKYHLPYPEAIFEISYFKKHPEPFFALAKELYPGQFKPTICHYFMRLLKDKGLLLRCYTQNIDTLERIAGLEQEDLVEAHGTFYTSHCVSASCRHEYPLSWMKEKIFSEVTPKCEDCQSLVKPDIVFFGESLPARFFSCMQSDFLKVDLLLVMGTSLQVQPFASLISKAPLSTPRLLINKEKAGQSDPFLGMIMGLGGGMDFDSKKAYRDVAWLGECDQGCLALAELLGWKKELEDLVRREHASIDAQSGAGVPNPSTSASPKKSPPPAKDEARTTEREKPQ
Summary of the method: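 Commercial Fluor-de-Lys kit, substrate human p53 379–382 peptide (Arg-His-Lys-Lys(Ac)). Human Sirt1 or Sirt2 was incubated with substrate, NAD+ and compound at 1 mM, also tested at 100 µM. Fluorescence scales with Lys382 deacetylation. Activity is expressed relative to control, mean ± S.E.M. of 3–4 replicates.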

DU-145 = test: Growth inhibition of human DU145 cells assessed as cell growth at 10 uM after 48 hrs by MTT assay; values are per cent of control; conditions: DU-145, 48 h
MOLT-4 = test: Growth inhibition of human MOLT4 cells assessed as cell growth at 10 uM after 48 hrs by MTT assay; values are per cent of control; conditions: MOLT-4, 48 h
T47D = test: Growth inhibition of human T47D cells assessed as cell growth at 10 uM after 48 hrs by MTT assay; values are per cent of control
HT-29 = test: Growth inhibition of human HT-29 cells assessed as cell growth at 10 uM after 48 hrs by MTT assay; values are per cent of control; conditions: HT-29, 48 h
HeLa = test: Cytotoxicity against human HeLa cells assessed as cell death after 48 hrs
KM12 = test: Growth inhibition of human KM12 cells assessed as cell growth at 10 uM after 48 hrs by MTT assay; values are per cent of control; conditions: KM12, 48 h
UO-31 = test: Growth of human UO31 cells assessed as cell growth at 10 uM after 48 hrs by MTT assay; conditions: UO-31, 48 h
HL-60(TB) = test: Growth inhibition of human HL-60(TB) cells assessed as cell growth at 10 uM after 48 hrs by MTT assay; assay type: functional; conditions: HL-60, 48 h, read-out: GI
OVCAR-3 = test: Growth inhibition of human OVCAR3 cells assessed as cell growth at 10 uM after 48 hrs by MTT assay; values are per cent of control; conditions: OVCAR-3, 48 h
U-251 = test: Growth inhibition of human U251 cells assessed as cell growth at 10 uM after 48 hrs by MTT assay; values are per cent of control; conditions: U-251, 48 h
SN12C = test: Growth inhibition of human SN12C cells assessed as cell growth at 10 uM after 48 hrs by MTT assay; values are per cent of control
SF-295 = test: Growth inhibition of human SF295 cells assessed as cell growth at 10 uM after 48 hrs by MTT assay; values are per cent of control; conditions: SF-295, 48 h
SK-MEL-28 [2] = test: Reduction in ATP level in human SK-MEL-28 cells at 100 uM maintained in Locke's solution after 24 hrs by luciferase-based assay in absence of GF and glucose; assay type: functional, cell-based
Summary of the method: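 SK-MEL-28 cells were grown 24 h in Locke's saline lacking glucose and serum, with or without 100 µM compound; antimycin was the positive control. Cellular ATP was released with a somatic-cell releasing reagent, then luciferase/luciferin assay mix was added and bioluminescence read. Mean ± S.E.M. of 10–14 replicates from 3 separate experiments.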

SK-MEL-2 = test: Growth inhibition of human SK-MEL-2 cells assessed as cell growth at 10 uM after 48 hrs by MTT assay; values are per cent of control; conditions: SK-MEL-2, 48 h
PC-3 = test: Growth inhibition of human PC3 cells assessed as cell growth at 10 uM after 48 hrs by MTT assay; values are per cent of control; conditions: PC-3, 48 h
SK-MEL-28 [3] = test: Effect on ATP level in human SK-MEL-28 cells maintained in medium containing GF and glucose at 100 uM after 24 hrs by luciferase-based assay; assay type: functional, cell-based
Summary of the method: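 SK-MEL-28 cells in DMEM with 10% FBS, grown 24 h in 96-well plates in regular medium (growth factors, glucose), with or without compound at 100 µM. Antimycin served as positive control. Cellular ATP was released with a somatic cell releasing reagent and read by luciferase/luciferin bioluminescence. Mean ± S.E.M. of 10–14 replicates from 3 separate experiments.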

Question: Which growth, % of control at 10 µM (LOX IMVI) does the source give for `c1cncc(-c2cnn[nH]2)c1` here?
Answer: 102%

Question: What about the growth, % of control at 10 µM (MCF7) of the same molecule?
Answer: 117%

Question: What about the growth, % of control at 10 µM (SR) of the same molecule?
Answer: 97.3%

Question: And the growth, % of control at 10 µM (A549)?
Answer: 101%

Question: What about the growth, % of control at 10 µM (SNB-75) of the same molecule?
Answer: 93%

Question: And the growth, % of control at 10 µM (786-0)?
Answer: 104%

Question: And the inhibition [1]?
Answer: inactive

Question: What about the growth, % of control at 10 µM (DU-145) of the same molecule?
Answer: 96.3%

Question: And the growth, % of control at 10 µM (MOLT-4)?
Answer: 101%

Question: And the growth, % of control at 10 µM (T47D)?
Answer: 102%

Question: What about the growth, % of control at 10 µM (HT-29) of the same molecule?
Answer: 39.9%

Question: And the IC50 (HeLa)?
Answer: 4.7 µM

Question: What about the growth, % of control at 10 µM (KM12) of the same molecule?
Answer: 116%

Question: And the growth, % of control at 10 µM (UO-31)?
Answer: 76%

Question: What about the inhibition of growth at 10 µM (HL-60(TB)) of the same molecule?
Answer: 92.9%

Question: And the growth, % of control at 10 µM (OVCAR-3)?
Answer: 89.5%

Question: And the growth, % of control at 10 µM (U-251)?
Answer: 111%

Question: And the growth, % of control at 10 µM (SN12C)?
Answer: 102%

Question: And the growth, % of control at 10 µM (SF-295)?
Answer: 107%

Question: What about the Activity (SK-MEL-28 [2]) of the same molecule?
Answer: Active

Question: And the growth, % of control at 10 µM (SK-MEL-2)?
Answer: 109%

Question: And the growth, % of control at 10 µM (PC-3)?
Answer: 88.5%

Question: And the Activity (SK-MEL-28 [3])?
Answer: inactive

— ChEMBL document CHEMBL2062496, “Identification of a sirtuin 3 inhibitor that displays selectivity over sirtuin 1 and 2” (Eur J Med Chem, 2012)
